Experimental data from the M2OR odorant receptor database.
Residue numbers refer to the chain shown, from its start.

Assays:
Conditions in all cases: stereoisomer not certain
Or10j5 (Mus musculus) = biological target: T1, Or10j5 (Mus musculus) (UniProt Q62007)
T1 sequence (whole entry): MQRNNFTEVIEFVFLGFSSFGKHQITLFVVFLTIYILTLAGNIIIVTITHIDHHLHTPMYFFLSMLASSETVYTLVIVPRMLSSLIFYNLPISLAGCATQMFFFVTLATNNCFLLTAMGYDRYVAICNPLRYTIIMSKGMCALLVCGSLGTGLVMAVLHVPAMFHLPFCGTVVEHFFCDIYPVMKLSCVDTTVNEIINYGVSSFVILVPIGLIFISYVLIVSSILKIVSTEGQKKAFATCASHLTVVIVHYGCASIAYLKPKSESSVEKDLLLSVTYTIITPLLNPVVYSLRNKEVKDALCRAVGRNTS
In short: (§1)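 Transient luciferase assays in mammalian cell lines were common, though methods varied by source. The values come from published papers and their supplementary material, with extra details from the original authors when needed. Responsive refers to a measured signal the original authors judged statistically different from baseline, and non-responsive (inactive) to the remainder.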

Or1m1 (Mus musculus) = biological target: T2, Or1m1 (Mus musculus) (UniProt Q8VFM9)
T2 sequence (whole entry): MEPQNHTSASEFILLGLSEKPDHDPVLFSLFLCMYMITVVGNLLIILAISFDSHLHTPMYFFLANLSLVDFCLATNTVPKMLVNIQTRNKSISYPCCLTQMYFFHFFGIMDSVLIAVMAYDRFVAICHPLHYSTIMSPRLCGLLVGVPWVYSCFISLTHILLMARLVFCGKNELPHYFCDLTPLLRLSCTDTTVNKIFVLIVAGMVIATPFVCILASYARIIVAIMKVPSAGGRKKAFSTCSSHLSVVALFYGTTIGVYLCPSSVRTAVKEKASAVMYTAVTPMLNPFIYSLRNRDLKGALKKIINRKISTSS
In short: as §1

Or2c1 (Mus musculus) = biological target: T3, Or2c1 (Mus musculus) (UniProt P23275)
T3 sequence (whole entry): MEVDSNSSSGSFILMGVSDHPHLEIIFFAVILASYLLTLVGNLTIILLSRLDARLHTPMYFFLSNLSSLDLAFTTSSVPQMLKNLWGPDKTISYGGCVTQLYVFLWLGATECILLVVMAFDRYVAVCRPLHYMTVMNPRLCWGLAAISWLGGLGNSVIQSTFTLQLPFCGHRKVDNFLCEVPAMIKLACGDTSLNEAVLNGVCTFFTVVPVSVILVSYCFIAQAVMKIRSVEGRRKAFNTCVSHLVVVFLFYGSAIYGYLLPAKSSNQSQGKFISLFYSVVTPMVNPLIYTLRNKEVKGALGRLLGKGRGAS
In short: as §1

Or5ar1 (Mus musculus) = biological target: T4, Or5ar1 (Mus musculus) (UniProt Q8VGS3)
T4 sequence (whole entry): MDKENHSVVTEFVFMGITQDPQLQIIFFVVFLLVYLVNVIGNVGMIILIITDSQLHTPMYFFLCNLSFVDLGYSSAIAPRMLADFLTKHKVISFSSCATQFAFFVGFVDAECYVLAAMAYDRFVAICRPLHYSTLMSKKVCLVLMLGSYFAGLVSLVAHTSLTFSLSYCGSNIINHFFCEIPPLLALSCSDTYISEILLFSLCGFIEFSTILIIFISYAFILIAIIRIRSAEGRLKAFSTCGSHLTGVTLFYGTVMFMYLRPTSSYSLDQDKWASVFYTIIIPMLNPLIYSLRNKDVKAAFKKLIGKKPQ
In short: as §1

OR9Q1 (Homo sapiens) = biological target: T5, OR9Q1 (Homo sapiens) (UniProt Q8NGQ5)
T5 sequence (whole entry): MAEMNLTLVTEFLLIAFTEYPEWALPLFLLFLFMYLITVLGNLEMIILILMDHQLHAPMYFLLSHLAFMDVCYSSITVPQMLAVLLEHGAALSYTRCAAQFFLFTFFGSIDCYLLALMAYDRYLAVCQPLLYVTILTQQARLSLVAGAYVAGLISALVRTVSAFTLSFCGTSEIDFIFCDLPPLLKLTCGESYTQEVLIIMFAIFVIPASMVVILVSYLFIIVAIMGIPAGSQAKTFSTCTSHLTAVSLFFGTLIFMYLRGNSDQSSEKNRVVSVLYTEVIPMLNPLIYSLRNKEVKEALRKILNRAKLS
In short: as §1

OR9Q2 (Homo sapiens) = biological target: T6, OR9Q2 (Homo sapiens) (UniProt Q8NGE9)
T6 sequence (whole entry): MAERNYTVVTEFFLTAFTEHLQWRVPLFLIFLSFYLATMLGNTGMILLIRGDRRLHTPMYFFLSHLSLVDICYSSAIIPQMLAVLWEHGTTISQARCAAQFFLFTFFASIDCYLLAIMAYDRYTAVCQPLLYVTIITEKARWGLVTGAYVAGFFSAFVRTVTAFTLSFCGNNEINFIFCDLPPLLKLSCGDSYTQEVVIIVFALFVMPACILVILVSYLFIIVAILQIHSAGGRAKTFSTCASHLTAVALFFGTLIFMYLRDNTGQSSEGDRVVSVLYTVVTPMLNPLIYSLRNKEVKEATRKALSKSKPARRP
In short: as §1

OR9Q1 A83T = test system: T7, OR9Q1 A83T
T7 sequence (whole entry): T5 sequence (whole entry) with A83T
In short: as §1

OR9Q2 C179R = test system: T8, OR9Q2 C179R
T8 sequence (whole entry): T6 sequence (whole entry) with C179R
In short: as §1

Or5k16 (Mus musculus) = biological target: T9, Or5k16 (Mus musculus) (UniProt Q7TS48)
T9 sequence (whole entry): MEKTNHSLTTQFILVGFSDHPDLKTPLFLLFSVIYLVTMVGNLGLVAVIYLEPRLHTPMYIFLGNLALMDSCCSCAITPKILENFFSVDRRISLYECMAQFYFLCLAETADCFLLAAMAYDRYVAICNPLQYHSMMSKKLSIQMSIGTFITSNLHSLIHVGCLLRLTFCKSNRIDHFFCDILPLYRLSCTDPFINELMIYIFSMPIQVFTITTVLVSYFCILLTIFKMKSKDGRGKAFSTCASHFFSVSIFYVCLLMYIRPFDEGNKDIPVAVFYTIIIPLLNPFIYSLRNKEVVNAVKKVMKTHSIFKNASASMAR
In short: as §1
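Also: active if original authors judged signal statistically different from baseline.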

O=C(O)CCCCCCCCCBr
odorant receptor agonist call (Or10j5 (Mus musculus)): inactive

O=C(O)CCCCBr
odorant receptor agonist call (Or10j5 (Mus musculus)): inactive

CCCCCCCCCO
odorant receptor agonist call (Or10j5 (Mus musculus)): inactive
odorant receptor agonist call (Or1m1 (Mus musculus)): inactive
odorant receptor agonist call (Or2c1 (Mus musculus)): inactive
odorant receptor agonist call (Or5ar1 (Mus musculus)): inactive

CCCCCC(=O)C(C)C(C)=O (configuration not stated)
odorant receptor agonist call (OR9Q1 (Homo sapiens)): inactive
odorant receptor agonist call (OR9Q2 (Homo sapiens)): inactive

CCCCCCCCCC(=O)[O-].[H+]
odorant receptor agonist call (Or10j5 (Mus musculus)): inactive
odorant receptor agonist call (Or1m1 (Mus musculus)): inactive
odorant receptor agonist call (Or2c1 (Mus musculus)): active
odorant receptor agonist call (Or5ar1 (Mus musculus)): inactive

CCCCCCCCCCCC=O
odorant receptor agonist call (Or10j5 (Mus musculus)): inactive

CCCCC(S)C(C)CO (configuration not stated)
odorant receptor agonist call (OR9Q1 (Homo sapiens)): inactive
odorant receptor agonist call (OR9Q2 (Homo sapiens)): inactive

CCCCCCO
odorant receptor agonist call (Or10j5 (Mus musculus)): inactive
odorant receptor agonist call (Or1m1 (Mus musculus)): inactive
odorant receptor agonist call (Or2c1 (Mus musculus)): inactive
odorant receptor agonist call (Or5ar1 (Mus musculus)): inactive

Cc1cnc(C)c(C)n1
odorant receptor agonist call (OR9Q1 (Homo sapiens)): inactive
odorant receptor agonist call (OR9Q1 A83T): inactive
odorant receptor agonist call (OR9Q2 (Homo sapiens)): inactive
odorant receptor agonist call (OR9Q2 C179R): inactive
odorant receptor agonist call (Or5k16 (Mus musculus)): inactive

CCCCCCC=CCCC=O
odorant receptor agonist call (OR9Q1 (Homo sapiens)): inactive
odorant receptor agonist call (OR9Q1 A83T): inactive
odorant receptor agonist call (OR9Q2 (Homo sapiens)): inactive
odorant receptor agonist call (OR9Q2 C179R): inactive

O=C([O-])CCCCCCCC(=O)[O-].[H+].[H+]
odorant receptor agonist call (Or10j5 (Mus musculus)): inactive
odorant receptor agonist call (Or1m1 (Mus musculus)): inactive
odorant receptor agonist call (Or5ar1 (Mus musculus)): inactive

CCC1OC(C)=C(O)C1=O (configuration not stated)
odorant receptor agonist call (OR9Q1 (Homo sapiens)): inactive
odorant receptor agonist call (OR9Q1 A83T): inactive
odorant receptor agonist call (OR9Q2 (Homo sapiens)): inactive
odorant receptor agonist call (OR9Q2 C179R): inactive

CCCC(S)CCOC(C)=O (configuration not stated)
odorant receptor agonist call (OR9Q1 (Homo sapiens)): inactive
odorant receptor agonist call (OR9Q1 A83T): inactive
odorant receptor agonist call (OR9Q2 (Homo sapiens)): inactive
odorant receptor agonist call (OR9Q2 C179R): inactive

CC(C)=CCCC(C)=CCO
odorant receptor agonist call (Or10j5 (Mus musculus)): inactive
odorant receptor agonist call (Or1m1 (Mus musculus)): inactive
odorant receptor agonist call (Or2c1 (Mus musculus)): inactive
odorant receptor agonist call (Or5ar1 (Mus musculus)): inactive

CC(CO)CS (configuration not stated)
odorant receptor agonist call (OR9Q1 (Homo sapiens)): inactive
odorant receptor agonist call (OR9Q2 (Homo sapiens)): inactive

CCCCCCCCCCC(=O)O
odorant receptor agonist call (Or10j5 (Mus musculus)): inactive

CC1=NC(C)C(C)S1 (configuration not stated)
odorant receptor agonist call (OR9Q1 (Homo sapiens)): inactive
odorant receptor agonist call (OR9Q1 A83T): inactive
odorant receptor agonist call (OR9Q2 (Homo sapiens)): inactive
odorant receptor agonist call (OR9Q2 C179R): inactive
odorant receptor agonist call (Or5k16 (Mus musculus)): active

CCCCCCCCCCCC(=O)O
odorant receptor agonist call (Or10j5 (Mus musculus)): inactive

O=C(O)CCCCCCCCCC(=O)O
odorant receptor agonist call (Or10j5 (Mus musculus)): inactive

CCCCC=O
odorant receptor agonist call (Or10j5 (Mus musculus)): inactive
odorant receptor agonist call (Or1m1 (Mus musculus)): inactive
odorant receptor agonist call (Or5ar1 (Mus musculus)): inactive

CC1=C(O)C(=O)OC1C (configuration not stated)
odorant receptor agonist call (OR9Q1 (Homo sapiens)): inactive
odorant receptor agonist call (OR9Q1 A83T): inactive
odorant receptor agonist call (OR9Q2 (Homo sapiens)): inactive
odorant receptor agonist call (OR9Q2 C179R): inactive

O=C([O-])CCCCC(=O)[O-].[H+].[H+]
odorant receptor agonist call (Or10j5 (Mus musculus)): inactive

CCC(S)C(C)CO (configuration not stated)
odorant receptor agonist call (OR9Q1 (Homo sapiens)): inactive
odorant receptor agonist call (OR9Q2 (Homo sapiens)): inactive

CCC1OC(=O)C(O)=C1C (configuration not stated)
odorant receptor agonist call (OR9Q1 (Homo sapiens)): inactive
odorant receptor agonist call (OR9Q1 A83T): inactive
odorant receptor agonist call (OR9Q2 (Homo sapiens)): inactive
odorant receptor agonist call (OR9Q2 C179R): inactive
